No end group written: not given here.
Legend:
Format in all cases: in vivo, mouse
LNCaP tumor = experiment: Small-animal PET imaging, LNCaP tumor xenograft; conditions: for radioactivity accumulation in LNCaP tumor (PET): PET ROI analysis, i.v. tail vein, dual tumor bearing mice n = 4
Method in brief: (§1)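 Male athymic nude mice carried LNCaP (right shoulder, implanted 14 days earlier) and PC-3 (left shoulder) xenografts, each 100–200 mm3 (n = 4). Dosing was by tail vein: 160–170 μCi of labelled peptide in 200 μL 3% EtOH/saline, or 260 μCi of control peptide in 200 μL PBS. Static 15-min microPET scans were taken at 2 and 4 h under isoflurane. Decay-corrected ROI values were expressed as %ID/g by phantom calibration.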

PC-3 tumor = experiment: Small-animal PET imaging, PC-3 tumor xenograft; conditions: PET ROI analysis, i.v. tail vein, dual tumor bearing mice n = 4
Method in brief: as §1

LNCaP tumors = experiment: Postmortem biodistribution, LNCaP tumor uptake and tumor-to-tissue ratios; conditions: for LNCaP Tumor/kidney ratio: biodistribution

ACEQNPIYWARYADWLFTTPLLLLDLALLVDADEGTG-CO2H [[^18F]-4a]
radioactivity accumulation in LNCaP tumor (PET) (LNCaP tumor; 2 h p.i.): 8.3 ± 1.5 %ID/g | radioactivity accumulation in LNCaP tumor (PET) (LNCaP tumor; 4 h p.i.): 8.5 ± 1.3 %ID/g | radioactivity accumulation in PC-3 tumor (PET) (PC-3 tumor; 2 h p.i.): 4.2 ± 0.4 %ID/g | radioactivity accumulation in PC-3 tumor (PET) (PC-3 tumor; 4 h p.i.): 5.4 ± 0.5 %ID/g | LNCaP Tumor/kidney ratio (LNCaP tumors; 2 h p.i.): 0.3 | LNCaP Tumor/kidney ratio (LNCaP tumors; 4 h p.i.): 0.3 | LNCaP Tumor/liver ratio (LNCaP tumors; mouse, in vivo): 0.2

ACEQNPIYWARYAKWLFTTPLLLLKLALLVDADEGTG-OH [[^18F]-5]
tumor accumulation observed by PET (in words) (LNCaP tumor; PET images of mice bearing LNCaP and PC-3 tumors, negative control): lack of any tumor accumulation | LNCaP Tumor/kidney ratio (LNCaP tumors; 2 h p.i.): 0.4 | LNCaP Tumor/blood ratio (LNCaP tumors; mouse, in vivo): 0.1 | LNCaP Tumor/liver ratio (LNCaP tumors; mouse, in vivo): 0.2 | LNCaP Tumor/muscle ratio (LNCaP tumors; mouse, in vivo): 0.4

Reference: publication PMC3529145 (Bioconjugate chemistry, 2012)
